The text below walks through data of article PMC4658283 (Toxicology, 2015).

Structures can show the parent of a compound that is named as a salt.

Common to all, as to type: in vivo, rat
Data set [1] is described as follows: PCB 95 and OH-PCB tissue levels by GC-ECD. An outline of the steps:
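Killed 4 h after last injection (~28 h post-PCB). Tissues homogenized with diatomaceous earth and extracted over Florisil. OH-PCBs analysed as methylated derivatives; splitless injection at 280°C; PCB 204 internal standard.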

Data set [2] is described as follows: Enantioselective analysis of PCB 95 in tissues. To be noted: both experimental groups.
Data set [3] has as its system CYP2B protein. Put plainly: Western blot analysis of CYP2B protein in liver and cortex microsomes. To be noted: liver microsomes; 7 d exposure. Background: A western blot detects proteins with antibodies after separation by electrophoresis.
The mark [4] stands for this setting: both experimental groups dosed with PCB 95.

On to `Oc1cc(Cl)c(-c2cc(Cl)ccc2Cl)c(Cl)c1Cl` [4-95, 2,2′,3,5′,6-pentachlorobiphenyl-4-ol], for which, in data set [1] (setting [4]), the “detection of OH-PCB metabolite in blood and liver” value (from here on “detection of OH-PCB metabolite”) is recorded as “detected”.
As to `COc1c(Cl)cc(Cl)c(-c2cc(Cl)ccc2Cl)c1Cl` [3-103, 3-Methoxy-2,2′,4,5′,6-pentachlorobiphenyl], in data set [1] (setting [4]), the “detection of OH-PCB metabolite” value is “detected”.
On to `CN1CCC[C@H]1c1cccnc1` [Nicotine, (−)-Nicotine hydrogen tartrate salt, reference compound], for which, in data set [1] (nicotine 1 mg/kg/d s.c. 7 d plus PCB 95 6 mg/kg/d p.o., cortex, cerebellum, adipose, blood, liver, muscle), the “effect of nicotine co-exposure on levels of the parent compound PCB 95 in tissues” value is on record as “no effect”.
As to `Clc1ccc(Cl)c(-c2c(Cl)ccc(Cl)c2Cl)c1` [PCB 95, 2,2′,3,5′,6-Pentachlorobiphenyl], the “rank order of tissue EF values for PCB 95” value in data set [2] is “blood (sample pooled across experimental groups) > liver > muscle (samples pooled within experimental groups) > cortex > adipose”. Besides, in data set [3], the “hepatic CYP2B protein levels relative to vehicle controls (densitometry, normalized to GAPDH)” value is reported as “neither nicotine nor PCB 95 alone changed hepatic CYP2B levels”.
On to `COc1c(Cl)c(Cl)c(-c2cc(Cl)ccc2Cl)c(Cl)c1OC` [4,5-95, 4,5-dimethoxy-2,2′,3,5′,6-pentachlorobiphenyl], for which the “detection of OH-PCB metabolite” value in data set [1] (setting [4]) is “detected”.
As to `Oc1cc(Cl)c(Cl)c(-c2cc(Cl)ccc2Cl)c1Cl` [5-95, 2,2′,3,5′,6-pentachlorobiphenyl-5-ol], in data set [1] (setting [4]), the “detection of OH-PCB metabolite” value was “detected”; the “detection of metabolite in adipose tissue” value was “detected as a minor metabolite”.
On to `Oc1cc(Cl)c(-c2c(Cl)ccc(Cl)c2Cl)cc1Cl` [4′-95], for which the “detection of OH-PCB metabolite” value in data set [1] (setting [4]) is “detected”.
